# Activity calls are given as the source filed them. The rule behind the calls is not given here.
# Key:
# SARS-CoV-2 = assay: Antiviral activity against SARS coronavirus 2 infected in African green monkey Vero cells assessed as blockade of viral proliferation at 25 uM incubated for 48 hrs by cytopathic effect assay; assay type: functional, organism-based; settings: Severe acute respiratory syndrome coronavirus 2
# [1] = Inhibition of recombinant C-terminal His-tagged SARS coronavirus 2 3CL protease using Boc-Abu-Tle-Leu-Gln-AMC as substrate incubated for 5 mins by Cheng-Prusoff equation analysis; design: species or system Severe acute respiratory syndrome coronavirus 2
# Method in brief: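 His-tagged 3CLpro (8 ng/μL final) was assayed in 50 mM MOPS pH 7.2 with 10 mM NaCl, 1 mM EDTA and 0.01% Triton X-100. Substrate was 50 μM final (about Km) and DMSO 4% final. Inhibitor and substrate were preincubated 5 min at 37 °C, then enzyme was added and fluorescence (ex 360/em 460 nm) read for 10 min. At least 11 concentrations were tested; IC50 came from nonlinear regression and Ki from Cheng–Prusoff. n = 3.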
# [2] = Competitive inhibition of recombinant C-terminal His-tagged SARS coronavirus 2 3CL protease using Boc-Abu-Tle-Leu-Gln-AMC as substrate incubated for 5 mins by plate reader analysis; design: species or system Severe acute respiratory syndrome coronavirus 2
# Method in brief: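 Competitive-inhibition kinetics: fluorogenic substrate at 15, 30, 45, 60 and 75 μM was combined with inhibitor at 0, 10, 20, 30, 40 and 50 nM, and product formation was monitored for 10 min. Data were analysed by Lineweaver–Burk plot and global fit to a competitive model. Three independent experiments were run.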
# [3] = Inhibition of recombinant C-terminal His-tagged SARS coronavirus 1 3CL protease using Boc-Abu-Tle-Leu-Gln-AMC as substrate incubated for 5 mins by Cheng-Prusoff equation analysis; design: species or system Severe acute respiratory syndrome-related coronavirus
smiles,measurement,setting,value
CC(C)C[C@H](NC(=O)[C@@H](NC(=O)OCc1ccccc1)C(C)C)C(=O)N[C@@H](C[C@@H]1CCNC1=O)C(=O)c1nc2ccccc2s1,Activity,SARS-CoV-2,Active
same,Ki,[1],14.5 nM
same,Ki,[2],19.8 nM
same,Ki,[3],4.1 nM

# From ChEMBL document CHEMBL5042480, “3CL Protease Inhibitors with an Electrophilic Arylketone Moiety as Anti-SARS-CoV-2 Agents” (J Med Chem, 2022)
